Tests used:
Settings in all cases: stereoisomer not certain
OR10H4 (Homo sapiens) = target: T1, OR10H4 (Homo sapiens) (UniProt Q8NGA5)
T1 sequence (whole entry): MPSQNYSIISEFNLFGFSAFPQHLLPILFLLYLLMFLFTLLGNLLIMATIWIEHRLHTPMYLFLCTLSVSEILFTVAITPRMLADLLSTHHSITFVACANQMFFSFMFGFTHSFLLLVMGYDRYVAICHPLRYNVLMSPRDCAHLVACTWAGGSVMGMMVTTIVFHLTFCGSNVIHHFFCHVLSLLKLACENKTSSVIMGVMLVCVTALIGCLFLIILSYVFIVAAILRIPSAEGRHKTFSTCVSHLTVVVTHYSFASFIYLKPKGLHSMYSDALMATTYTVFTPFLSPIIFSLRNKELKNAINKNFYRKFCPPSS
Method in brief: (§1)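 Transient luciferase assays in mammalian cell lines were common, though methods varied by source. The values come from published papers and their supplementary material, with extra details from the original authors when needed. Responsive refers to a measured signal the original authors judged statistically different from baseline, and non-responsive (inactive) to the remainder.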

OR10H5 (Homo sapiens) = target: T2, OR10H5 (Homo sapiens) (UniProt Q8NGA6)
T2 sequence (whole entry): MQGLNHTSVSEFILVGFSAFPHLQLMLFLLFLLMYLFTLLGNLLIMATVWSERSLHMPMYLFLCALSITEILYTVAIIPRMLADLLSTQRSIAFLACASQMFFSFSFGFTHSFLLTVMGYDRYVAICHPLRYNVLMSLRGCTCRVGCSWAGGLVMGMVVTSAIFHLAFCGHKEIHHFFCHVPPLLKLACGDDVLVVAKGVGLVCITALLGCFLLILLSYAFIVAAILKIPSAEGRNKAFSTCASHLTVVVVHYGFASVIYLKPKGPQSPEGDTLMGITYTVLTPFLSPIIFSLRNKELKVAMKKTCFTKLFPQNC
Method in brief: as §1

OR10J1 (Homo sapiens) = target: T3, OR10J1 (Homo sapiens) (UniProt P30954)
T3 sequence (whole entry): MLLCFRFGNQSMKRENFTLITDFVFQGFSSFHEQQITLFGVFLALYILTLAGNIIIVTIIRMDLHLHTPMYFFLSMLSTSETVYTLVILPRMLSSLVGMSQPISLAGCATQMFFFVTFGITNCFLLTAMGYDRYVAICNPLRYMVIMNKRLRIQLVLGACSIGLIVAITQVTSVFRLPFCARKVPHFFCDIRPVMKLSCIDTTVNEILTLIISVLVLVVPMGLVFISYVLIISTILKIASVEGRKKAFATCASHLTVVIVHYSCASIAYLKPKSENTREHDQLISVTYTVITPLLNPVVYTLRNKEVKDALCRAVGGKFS
Method in brief: as §1

OR10J3 (Homo sapiens) = target: T4, OR10J3 (Homo sapiens) (UniProt Q5JRS4)
T4 sequence (whole entry): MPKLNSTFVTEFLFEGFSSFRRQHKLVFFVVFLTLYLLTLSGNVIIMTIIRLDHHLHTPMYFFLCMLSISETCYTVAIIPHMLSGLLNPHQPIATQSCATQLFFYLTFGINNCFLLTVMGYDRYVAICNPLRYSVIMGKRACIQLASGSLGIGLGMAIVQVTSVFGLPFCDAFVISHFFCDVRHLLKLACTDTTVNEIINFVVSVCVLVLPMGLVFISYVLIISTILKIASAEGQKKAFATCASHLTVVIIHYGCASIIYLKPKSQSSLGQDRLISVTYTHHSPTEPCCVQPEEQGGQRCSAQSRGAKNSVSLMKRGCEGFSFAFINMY
Method in brief: as §1

OR10J5 (Homo sapiens) = target: T5, OR10J5 (Homo sapiens) (UniProt Q8NHC4)
T5 sequence (whole entry): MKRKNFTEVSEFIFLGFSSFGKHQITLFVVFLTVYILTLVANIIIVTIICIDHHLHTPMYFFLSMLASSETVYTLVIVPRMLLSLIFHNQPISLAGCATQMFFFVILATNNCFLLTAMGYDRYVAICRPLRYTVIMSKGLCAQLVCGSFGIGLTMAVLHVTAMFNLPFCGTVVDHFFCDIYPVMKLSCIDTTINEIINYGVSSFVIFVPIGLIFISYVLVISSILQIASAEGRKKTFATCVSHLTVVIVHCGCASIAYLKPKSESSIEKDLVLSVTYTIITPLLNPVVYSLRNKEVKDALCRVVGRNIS
Method in brief: as §1

OR10K1 (Homo sapiens) = target: T6, OR10K1 (Homo sapiens) (UniProt Q8NGX5)
T6 sequence (whole entry): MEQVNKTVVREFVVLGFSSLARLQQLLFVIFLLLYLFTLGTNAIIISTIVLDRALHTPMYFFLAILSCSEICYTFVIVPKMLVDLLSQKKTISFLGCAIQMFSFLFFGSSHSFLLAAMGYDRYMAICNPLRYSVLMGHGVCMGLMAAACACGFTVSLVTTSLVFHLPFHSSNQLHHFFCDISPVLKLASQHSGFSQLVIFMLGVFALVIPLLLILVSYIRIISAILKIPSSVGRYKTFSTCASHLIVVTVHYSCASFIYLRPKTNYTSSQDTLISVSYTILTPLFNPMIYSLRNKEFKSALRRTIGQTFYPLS
Method in brief: as §1

OR10P1 (Homo sapiens) = target: T7, OR10P1 (Homo sapiens) (UniProt Q8NGE3)
T7 sequence (whole entry): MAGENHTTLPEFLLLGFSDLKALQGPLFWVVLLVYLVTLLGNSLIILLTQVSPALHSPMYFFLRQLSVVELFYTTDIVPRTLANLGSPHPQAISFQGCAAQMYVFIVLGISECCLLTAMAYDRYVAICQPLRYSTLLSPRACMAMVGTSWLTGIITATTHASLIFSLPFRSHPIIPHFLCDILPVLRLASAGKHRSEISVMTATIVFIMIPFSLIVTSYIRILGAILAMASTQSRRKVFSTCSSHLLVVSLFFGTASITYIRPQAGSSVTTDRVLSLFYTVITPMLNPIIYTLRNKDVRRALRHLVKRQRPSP
Method in brief: as §1

OR10Q1 (Homo sapiens) = target: T8, OR10Q1 (Homo sapiens) (UniProt Q8NGQ4)
T8 sequence (whole entry): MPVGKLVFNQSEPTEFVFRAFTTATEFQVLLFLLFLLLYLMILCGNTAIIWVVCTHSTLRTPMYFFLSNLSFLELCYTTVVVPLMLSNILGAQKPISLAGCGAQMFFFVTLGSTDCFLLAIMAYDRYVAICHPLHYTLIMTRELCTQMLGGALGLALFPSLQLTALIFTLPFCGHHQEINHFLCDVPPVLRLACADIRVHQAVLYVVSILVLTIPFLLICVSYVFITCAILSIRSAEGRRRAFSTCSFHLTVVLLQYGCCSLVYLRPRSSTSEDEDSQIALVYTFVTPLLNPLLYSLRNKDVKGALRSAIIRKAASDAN
Method in brief: as §1

OR10R2 (Homo sapiens) = target: T9, OR10R2 (Homo sapiens) (UniProt Q8NGX6)
T9 sequence (whole entry): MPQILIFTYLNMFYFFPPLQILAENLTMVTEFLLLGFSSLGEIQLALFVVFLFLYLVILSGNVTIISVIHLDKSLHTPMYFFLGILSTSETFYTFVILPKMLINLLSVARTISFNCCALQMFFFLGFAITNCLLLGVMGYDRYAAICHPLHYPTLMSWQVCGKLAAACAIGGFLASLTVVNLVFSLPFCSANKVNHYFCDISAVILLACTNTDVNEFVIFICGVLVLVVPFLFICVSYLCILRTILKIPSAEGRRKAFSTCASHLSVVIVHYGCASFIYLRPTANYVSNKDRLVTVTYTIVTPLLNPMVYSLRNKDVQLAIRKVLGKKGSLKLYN
Method in brief: as §1

OR10S1 (Homo sapiens) = target: T10, OR10S1 (Homo sapiens) (UniProt Q8NGN2)
T10 sequence (whole entry): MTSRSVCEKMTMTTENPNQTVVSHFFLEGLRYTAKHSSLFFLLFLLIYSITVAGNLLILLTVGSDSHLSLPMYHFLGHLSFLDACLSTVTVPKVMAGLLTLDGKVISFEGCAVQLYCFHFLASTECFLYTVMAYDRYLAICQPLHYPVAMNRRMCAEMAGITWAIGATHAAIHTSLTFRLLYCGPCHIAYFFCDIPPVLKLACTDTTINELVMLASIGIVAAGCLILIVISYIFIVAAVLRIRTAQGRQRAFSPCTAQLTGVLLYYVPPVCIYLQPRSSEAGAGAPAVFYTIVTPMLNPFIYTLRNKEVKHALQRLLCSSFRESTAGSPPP
Method in brief: as §1

OR10T2 (Homo sapiens) = target: T11, OR10T2 (Homo sapiens) (UniProt Q8NGX3)
T11 sequence (whole entry): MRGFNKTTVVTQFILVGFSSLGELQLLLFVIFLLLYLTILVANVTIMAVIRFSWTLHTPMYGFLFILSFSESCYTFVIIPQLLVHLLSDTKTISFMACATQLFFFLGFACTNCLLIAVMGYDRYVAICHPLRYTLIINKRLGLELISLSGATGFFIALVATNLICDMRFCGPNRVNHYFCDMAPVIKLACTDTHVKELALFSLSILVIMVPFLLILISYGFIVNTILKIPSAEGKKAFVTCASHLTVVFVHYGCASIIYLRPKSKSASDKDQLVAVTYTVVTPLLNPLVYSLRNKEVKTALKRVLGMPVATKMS
Method in brief: as §1

OR10V1 (Homo sapiens) = target: T12, OR10V1 (Homo sapiens) (UniProt Q8NGI7)
T12 sequence (whole entry): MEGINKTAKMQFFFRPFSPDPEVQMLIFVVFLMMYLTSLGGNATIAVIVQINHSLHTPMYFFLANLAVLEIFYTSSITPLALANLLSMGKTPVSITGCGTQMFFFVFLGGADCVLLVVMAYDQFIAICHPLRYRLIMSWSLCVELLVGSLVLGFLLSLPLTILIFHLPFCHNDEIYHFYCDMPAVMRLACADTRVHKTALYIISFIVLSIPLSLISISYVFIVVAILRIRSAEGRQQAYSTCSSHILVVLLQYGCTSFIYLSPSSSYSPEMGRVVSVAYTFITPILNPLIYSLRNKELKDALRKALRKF
Method in brief: as §1

OR10W1 (Homo sapiens) = target: T13, OR10W1 (Homo sapiens) (UniProt Q8NGF6)
T13 sequence (whole entry): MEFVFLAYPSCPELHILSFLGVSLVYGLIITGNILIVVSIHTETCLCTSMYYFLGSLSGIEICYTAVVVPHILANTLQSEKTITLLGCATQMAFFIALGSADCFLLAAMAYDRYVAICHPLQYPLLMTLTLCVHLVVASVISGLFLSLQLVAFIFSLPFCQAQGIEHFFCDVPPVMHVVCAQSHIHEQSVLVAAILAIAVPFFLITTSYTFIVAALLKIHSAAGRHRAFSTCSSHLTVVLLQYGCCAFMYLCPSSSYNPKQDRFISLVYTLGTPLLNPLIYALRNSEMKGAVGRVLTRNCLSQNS
Method in brief: as §1

OR10X1 (Homo sapiens) = target: T14, OR10X1 (Homo sapiens) (UniProt Q8NGY0)
T14 sequence (whole entry): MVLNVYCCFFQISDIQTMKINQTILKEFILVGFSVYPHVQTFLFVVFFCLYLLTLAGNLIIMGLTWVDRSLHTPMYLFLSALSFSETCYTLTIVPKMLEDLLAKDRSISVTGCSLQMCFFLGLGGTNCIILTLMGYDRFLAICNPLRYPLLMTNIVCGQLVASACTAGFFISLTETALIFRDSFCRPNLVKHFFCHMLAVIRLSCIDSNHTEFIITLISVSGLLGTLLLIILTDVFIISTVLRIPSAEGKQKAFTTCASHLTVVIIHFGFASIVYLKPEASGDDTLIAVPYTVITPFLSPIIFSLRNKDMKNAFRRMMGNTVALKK
Method in brief: as §1

OR10Z1 (Homo sapiens) = target: T15, OR10Z1 (Homo sapiens) (UniProt Q8NGY1)
T15 sequence (whole entry): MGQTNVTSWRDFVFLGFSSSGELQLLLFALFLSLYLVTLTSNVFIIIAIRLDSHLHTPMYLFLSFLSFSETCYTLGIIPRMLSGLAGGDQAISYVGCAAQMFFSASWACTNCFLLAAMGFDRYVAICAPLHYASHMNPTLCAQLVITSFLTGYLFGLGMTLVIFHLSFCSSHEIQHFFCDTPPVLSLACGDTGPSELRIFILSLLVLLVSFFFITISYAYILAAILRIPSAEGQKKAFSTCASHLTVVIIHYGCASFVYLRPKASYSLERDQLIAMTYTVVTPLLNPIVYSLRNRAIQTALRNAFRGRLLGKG
Method in brief: as §1

OR11A1 (Homo sapiens) = target: T16, OR11A1 (Homo sapiens) (UniProt Q9GZK7)
T16 sequence (whole entry): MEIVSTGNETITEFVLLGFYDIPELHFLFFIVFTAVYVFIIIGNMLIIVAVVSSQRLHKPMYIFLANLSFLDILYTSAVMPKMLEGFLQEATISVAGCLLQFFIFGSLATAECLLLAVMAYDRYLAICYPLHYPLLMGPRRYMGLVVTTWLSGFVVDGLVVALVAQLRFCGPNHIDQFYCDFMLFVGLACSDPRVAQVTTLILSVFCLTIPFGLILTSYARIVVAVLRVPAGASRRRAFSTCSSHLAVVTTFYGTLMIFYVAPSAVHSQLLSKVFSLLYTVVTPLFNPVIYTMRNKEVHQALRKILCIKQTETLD
Method in brief: as §1

OR11G2 (Homo sapiens) = target: T17, OR11G2 (Homo sapiens) (UniProt Q8NGC1)
T17 sequence (whole entry): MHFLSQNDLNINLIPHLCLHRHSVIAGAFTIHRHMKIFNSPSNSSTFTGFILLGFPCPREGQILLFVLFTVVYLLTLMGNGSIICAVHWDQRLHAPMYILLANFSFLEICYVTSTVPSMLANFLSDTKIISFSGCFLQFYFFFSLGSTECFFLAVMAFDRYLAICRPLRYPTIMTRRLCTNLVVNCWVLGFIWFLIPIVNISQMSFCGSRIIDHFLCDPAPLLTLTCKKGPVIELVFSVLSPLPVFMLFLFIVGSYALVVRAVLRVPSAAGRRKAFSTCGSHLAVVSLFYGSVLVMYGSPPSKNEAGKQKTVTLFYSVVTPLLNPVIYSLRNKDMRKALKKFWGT
Method in brief: as §1

OR11H1 (Homo sapiens) = target: T18, OR11H1 (Homo sapiens) (UniProt Q8NG94)
T18 sequence (whole entry): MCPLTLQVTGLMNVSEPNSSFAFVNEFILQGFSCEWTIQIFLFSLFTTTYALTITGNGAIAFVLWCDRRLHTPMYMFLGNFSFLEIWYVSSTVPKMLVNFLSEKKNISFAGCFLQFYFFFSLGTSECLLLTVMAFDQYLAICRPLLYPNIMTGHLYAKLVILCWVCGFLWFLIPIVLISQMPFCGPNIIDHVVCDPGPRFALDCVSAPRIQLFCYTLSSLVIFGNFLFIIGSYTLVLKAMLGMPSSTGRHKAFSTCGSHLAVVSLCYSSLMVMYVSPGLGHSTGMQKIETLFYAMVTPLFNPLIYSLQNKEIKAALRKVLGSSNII
Method in brief: as §1

Measured: odorant receptor agonist call;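 also: active if original authors judged signal statistically different from baseline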

CC1=NC(C)C(C)S1 (stereo not drawn)
inactive: all assays above
